Results reported in article PMC7141409 (Journal of biomolecular NMR, 2019).

How the values were obtained:
[1] = tested on: E3 ubiquitin ligase SCF^TIR1; conditions: rice strain with OsIAA11 P106L; cited from earlier work
rice = rice strain with OsIAA11 P106L; cited from earlier work
[2] = tested on: ^15N-OsIAA11^72−125 (W104-P105 peptide bond); assay: Nzz-exchange: catalyzed cis-trans exchange of W104-P105; type: biochemical, rice
Outline: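 15N-labeled OsIAA11 72–125 substrate (800μM) with 16μM enzyme (LRT2 mutant or homolog) in NMR buffer (50mM KCl, 20mM KPO4, 3mM TCEP, 5mM NaN3, 0.1% protease inhibitor cocktail, pH=6.67). Protein concentrations were set by A280 using theoretical extinction coefficients. Nzz-exchange spectra were processed to give the observed cis-trans exchange rate (kexobs) of the W104-P105 bond with uncertainties.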

[3] = Succinyl-Ala-Ala-Pro-Phe-NH-Mec; cited from earlier work

| Molecule | Proteasomal degradation [1] | Lateral root development (rice) | Nzz exchange crosspeaks / activity ([2]; 16μM enzyme, 800μM OsIAA11^72–125) | Nzz-measured kexobs ([2]; 1H-15N Nzz exchange, 16μM enzyme, 800μM OsIAA11^72–125, NMR buffer pH=6.67) [s⁻¹] | Activity relative to WT LRT2 on OsIAA11 ([2]; Nzz, % of WT LRT2 activity) [%] | kcat/Km relative to hCypA [3] |
| --- | --- | --- | --- | --- | --- | --- |
| OsIAA11 P106L: OsIAA11 P106L mutation (directly adjacent to the W104-P105 peptide bond) (protein, UniProt Q75GK0 1-233, looked up, variant P106L) Auxin-responsive protein IAA11: MAGLGFDETELRLGLPGAGELAARSSGKRGFAETIDLKLKLQPAAPAAVSGEEGAQEDKEDADAAAAAADEKMSMKRSASQSSVVTAEPDPDKPRAPKAQVVGWPLVRSFRKNVLAEKCKAAALVKVSMDGAPYLRKIDVAMYKSYPELSMAFQNMFTSFTIGKCGSHQQLKESNKLRDDLEYVPTYEDKDGDWMLVGDVPWEMFVESCKRLRIMKGSEAIGLAPRAVEKCKS | evades proteasomal degradation | no induction of lateral root development | – | – | – | – |
| PPIB: petidyl-prolyl isomerase B from E. coli (Uniprot entry P23869) (protein, UniProt P23869 1-164, looked up) Peptidyl-prolyl cis-trans …: MVTFHTNHGDIVIKTFDDKAPETVKNFLDYCREGFYNNTIFHRVINGFMIQGGGFEPGMKQKATKEPIKNEANNGLKNTRGTLAMARTQAPHSATAQFFINVVDNDFLNFSGESLQGWGYCVFAEVVDGMDVVDKIKGVATGRSGMHQDVPKEDVIIESVTVSE | – | – | clear exchange crosspeaks | 0.37 ± 0.04 | 60 | more than an order of magnitude higher kcat/Km than hCypA |
